Most compounds without a hit are left out; they make up all but 1.2% or so of the library.
GC-A act: GC-A stimulated cGMP production enhancers – HEK293 GC-A cells, cGMP TR-FRET, EC30 ANP, primary screen | actives 0.14% (n = 370,000) | Atrial natriuretic peptide receptor 1 (Homo sapiens), P16066 | 0% at EC30 ANP, 100% saturating ANP | activation, % at 10 µM | AID 1671463, 2021; in the data active means activation above about 40%
Target sequence (P16066 whole entry, looked up): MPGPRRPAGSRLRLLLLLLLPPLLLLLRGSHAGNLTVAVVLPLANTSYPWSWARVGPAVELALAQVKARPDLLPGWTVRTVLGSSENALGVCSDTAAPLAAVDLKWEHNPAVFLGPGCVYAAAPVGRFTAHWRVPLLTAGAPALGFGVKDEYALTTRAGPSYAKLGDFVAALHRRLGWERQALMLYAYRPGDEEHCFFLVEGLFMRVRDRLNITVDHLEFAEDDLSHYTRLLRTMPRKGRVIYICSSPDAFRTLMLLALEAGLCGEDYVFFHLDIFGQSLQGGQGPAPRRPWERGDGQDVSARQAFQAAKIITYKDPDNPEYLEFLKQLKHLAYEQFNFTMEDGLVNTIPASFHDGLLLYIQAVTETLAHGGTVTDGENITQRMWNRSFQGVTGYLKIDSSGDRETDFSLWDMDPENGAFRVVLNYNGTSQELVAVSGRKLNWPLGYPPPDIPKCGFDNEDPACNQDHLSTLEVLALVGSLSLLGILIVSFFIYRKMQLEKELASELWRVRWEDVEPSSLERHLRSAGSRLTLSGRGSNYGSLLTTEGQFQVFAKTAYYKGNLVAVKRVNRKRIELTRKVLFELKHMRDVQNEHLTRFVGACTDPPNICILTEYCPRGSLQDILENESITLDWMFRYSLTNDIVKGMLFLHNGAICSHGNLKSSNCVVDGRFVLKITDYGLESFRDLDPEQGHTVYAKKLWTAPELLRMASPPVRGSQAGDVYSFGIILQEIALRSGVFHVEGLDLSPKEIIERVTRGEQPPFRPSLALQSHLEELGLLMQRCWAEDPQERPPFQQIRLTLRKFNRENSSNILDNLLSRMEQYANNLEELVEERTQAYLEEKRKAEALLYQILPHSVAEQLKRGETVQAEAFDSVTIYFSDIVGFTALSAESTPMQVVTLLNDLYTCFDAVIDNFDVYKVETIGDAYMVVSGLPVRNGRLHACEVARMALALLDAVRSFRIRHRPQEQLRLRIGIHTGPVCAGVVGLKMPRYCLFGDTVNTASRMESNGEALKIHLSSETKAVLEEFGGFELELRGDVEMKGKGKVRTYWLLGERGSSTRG
Fh CTSL1 inh: Fasciola hepatica cathepsin L1 inhibitors, primary screen, counter-screen for PFM18AAP inhibitor project, biochemical, QFRET, fluorogenic peptide substrate | recombinant F. hepatica cathepsin L1, Z-Leu-Arg-MCA fluorescence | inhibition, % at 5.96 µM | actives 0.49% (n = 300,000) | AID 1906, 2009;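 active means inhibition above the mean of all tested compounds plus 3 SD, set per screening campaign, cut at about 17% in these data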;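 further: 0% = plate median of test compound wells and 100% = 1 µM Z-Phe-Ala-diazomethylketone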
NPR2 activator: human GC-B receptor activators, primary screen, HEK293 GC-B cells, cGMP TR-FRET, EC30 CNP | actives 0.11% (n = 370,000) | AID 1920062, 2024 | activation, % at 10 µM | 0% at EC30 CNP, 100% saturating CNP;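 active means activation at 10 µM reaching about 35% in either raw or pattern-adjusted values, limit read from the data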
ASAP1 inh: inhibitors of human ASAP1 ArfGAP activity, primary screen, biochemical, fluorescence polarization. ASAP1-stimulated ARF1 GTP hydrolysis, GDP FP detection. actives 0.19% (n = 360,000). Arf-GAP with SH3 domain, ANK repeat and PH domain-containing protein 1 (Homo sapiens), …. inhibition, % at 16.5 µM; in the data active means inhibition above about 25%;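 further: 0% = vehicle with enzyme and substrate and 100% = no enzyme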
ARFGAP1 inhibitor: inhibitors of rat ARFGAP1 GAP activity, primary screen, biochemical, fluorescence polarization, GDP tracer | actives 0.26% (n = 360,000) | inhibition, % at 16.5 µM | Arfgap1-stimulated ARF1 GTP hydrolysis, GDP FP detection | ADP-ribosylation factor GTPase-activating protein 1 (Rattus norvegicus), Q62848;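 active means inhibition above a per-plate limit, mean inhibition of low control wells plus 3 SD, cut at about 25% in these data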;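 further: 0% = DMSO wells with enzyme and 100% = wells lacking Arfgap1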
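Repeats: one replicate per compound; assay system: rat Arfgap1 catalytic domain, aa 1-136; times: enzyme reaction 120 min at 25 °C after 20 min preincubation; detection: FP of antibody-bound GDP Alexa 633 tracer, ex 620/em 688 nm; benchmarks: high control wells lacking Arfgap1, low control full reaction with DMSO; reagent: human ARF1(Δ1-17)-GTP substrate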
HCV core dimer: inhibitors of HCV core protein dimerization, primary screen, biochemical, TR-FRET, high-throughput; TR-FRET GST/Flag-core106 dimerization, 1536-well; inhibition, % at 5 µM; actives 0.33% (n = 300,000);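 active means inhibition above the mean of all tested compounds plus 3 SD, set per screening campaign, cut at about 45% in these data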
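Assay system: Tagged HCV core106 pair (GST and Flag) | Buffer or medium: KF-containing HEPES buffer, pH 7.45, DTT, CHAPS, BSA | Also added: Eu donor and XL665 acceptor anti-tag antibodies | Dosing: One concentration, 5 µM, in 0.5% DMSO | Timing: 4 h at 22.5 °C | Technique: TR-FRET 671 and 617 nm emission | Repeats: Singlicate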
* hit, by the source's call; · = not tested or not shown.

SMILES	GC-A act	Fh CTSL1 inh	NPR2 activator	ASAP1 inh	ARFGAP1 inhibitor	HCV core dimer
COc1cccc(CNC(=O)C2CCCN(S(=O)(=O)c3cccc4nonc34)C2)c1 (stereo not given)	1.0	-2.1	2.8	3.3	8.8	3.2
C=CC[C@@H](CC(=O)N[C@@H](CO)Cc1ccccc1)C(=O)N[C@@H](COC(=O)[C@@H](CC=C)CC(=O)OC(C)(C)C)Cc1c[nH]c2ccccc12	-5.5	·	-6.8	3.0	-2.2	·
COc1ccccc1CNc1nc(NCCOc2ccccc2Cl)c2sccc2n1	-7.4	·	-7.3	12.9	10.4	·
CCOC(=O)c1c(-c2ccc(C)o2)csc1NC(=S)NC(=O)c1cccs1	28.6	4.3	37.2*	8.9	10.2	13.3
CCn1nc(C)c(NC(=O)CSc2nnc(-c3ccco3)n2C)c1C	-2.1	-1.2	0.8	8.3	9.5	-2.6
Cc1cc(-c2csc(NC(=O)c3ccc(=O)[nH]c3)n2)c(C)n1Cc1ccccc1	-7.7	1.0	-5.7	12.8	1.9	55.0*
COc1ccccc1-n1c(=O)c(C#N)c(-c2ccc([N+](=O)[O-])cc2)c2cc(C(=O)c3cc(F)ccc3O)cnc21	1.6	2.5	-2.3	2.5	7.7	49.3*
CN(C)C(=O)NC1CCCCCCCCCCC1	1.6	1.9	-9.6	-11.6	7.2	-3.2
C=CCN=C1NC(c2ccccc2)C(C(=O)OC)=C(C)N1C (stereo not given)	2.1	·	-8.3	-2.1	-12.3	·
Cc1ccc2c(c1)C1CN(C)CCC1N2C(=O)COc1ccc(N(C)C(=O)C(C)(C)C)cc1 (stereo not given)	-0.8	-2.9	1.0	12.8	7.8	-0.8
COC(=O)CN(C#N)c1nc(NC(C)C)nc(OC)n1	4.4	80.5*	4.3	-9.3	8.6	-5.2
Cc1nc2ccc(NC(=O)c3ccc(S(=O)(=O)N(C)C)cc3)cc2s1	3.2	-1.1	5.7	-3.1	5.0	-3.2
Cc1ccnc(Nc2nc(-c3c(C)nc4sccn34)cs2)c1	32.0	4.1	36.7*	8.8	14.0	0.1
COC(=O)C1CN(S(=O)(=O)c2ccccc2)CCN1S(=O)(=O)c1ccccc1 (stereo not given)	3.9	58.4*	1.0	11.4	3.5	1.8
CCCn1c(=O)c2[nH]cnc2n(-c2ccccc2C)c1=O	2.2	-4.9	1.2	-8.6	-8.0	-4.2
N#Cc1ccc(-c2csc(NC(=O)c3ccc(N4C(=O)CCC4=O)cc3)n2)cc1	8.8	-1.6	3.4	-0.7	-6.0	0.9
N#Cc1c2c(c(-n3cnc4ccccc43)n3c1nc1ccccc13)CCC2	11.8	2.1	-15.6	-13.7	-3.7	3.9
C/C=C\C=C/C(=O)Nc1cccc(C2=NOC3(C2)C[C@@H](C(N)=O)N(C(=O)[C@H]2CCC(=O)N2)C3)c1 (stereo not given in full)	·	19.8*	·	·	·	41.0
CCOC(=O)c1c(-c2ccc(C)o2)csc1NC(=S)NC(=O)c1ccccc1Br	17.5	3.7	37.1*	1.1	3.4	3.3
CCCCNC(=O)Oc1cc(CCl)on1	·	-4.8	·	·	·	-9.0
COc1ccc(-c2cnc3c(NC=O)cc(-c4cc(OC)c(OC)c(OC)c4)cn23)cc1OC	28.6	·	38.7*	0.9	1.9	·
Cc1cnc(C(=O)OC(C(=O)c2c[nH]c3ccccc23)c2ccccc2)cn1 (stereo not given)	-6.3	-29.2	-7.7	15.4	3.9	-0.8

Assay outcomes: PubChem, several laboratories
